Each compound was assayed against T1, Mineralocorticoid receptor (Homo sapiens) (UniProt P08235) (assay: Antagonist activity at cloned mineralocorticoid receptor-ligand binding domain expressed in african green monkey COS7 cells by GAL4 luciferase reporter assay). Conditions: COS-7; concentration not given here.
T1 sequence (whole entry): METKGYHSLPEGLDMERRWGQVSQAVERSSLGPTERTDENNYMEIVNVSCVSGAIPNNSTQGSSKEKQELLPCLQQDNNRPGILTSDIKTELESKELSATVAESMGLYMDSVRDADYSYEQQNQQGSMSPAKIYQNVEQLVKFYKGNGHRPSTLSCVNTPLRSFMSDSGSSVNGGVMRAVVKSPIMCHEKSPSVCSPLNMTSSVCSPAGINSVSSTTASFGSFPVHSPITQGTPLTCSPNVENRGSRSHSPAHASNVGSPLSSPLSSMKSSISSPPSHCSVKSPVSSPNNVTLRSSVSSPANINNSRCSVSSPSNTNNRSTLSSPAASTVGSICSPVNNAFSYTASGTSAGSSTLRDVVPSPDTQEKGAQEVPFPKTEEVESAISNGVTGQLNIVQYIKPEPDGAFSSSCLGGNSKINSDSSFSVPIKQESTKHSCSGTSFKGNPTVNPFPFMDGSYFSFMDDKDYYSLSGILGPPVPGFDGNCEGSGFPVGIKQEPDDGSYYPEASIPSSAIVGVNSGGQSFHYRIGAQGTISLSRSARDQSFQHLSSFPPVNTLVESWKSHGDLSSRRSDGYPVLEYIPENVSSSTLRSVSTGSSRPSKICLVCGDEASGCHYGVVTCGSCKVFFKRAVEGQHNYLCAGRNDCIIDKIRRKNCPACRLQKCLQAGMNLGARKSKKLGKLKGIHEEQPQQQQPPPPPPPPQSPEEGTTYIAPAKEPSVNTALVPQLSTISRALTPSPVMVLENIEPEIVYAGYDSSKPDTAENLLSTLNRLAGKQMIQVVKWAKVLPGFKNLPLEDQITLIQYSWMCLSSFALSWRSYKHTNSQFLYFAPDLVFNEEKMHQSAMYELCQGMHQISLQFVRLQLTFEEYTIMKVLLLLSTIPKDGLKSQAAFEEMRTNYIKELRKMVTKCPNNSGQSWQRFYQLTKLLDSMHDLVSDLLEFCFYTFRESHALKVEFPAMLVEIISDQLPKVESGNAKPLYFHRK
Assay type: cell-based
Procedure, shortened: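 GAL4 DNA-binding domain fused to receptor ligand-binding domain, one-hybrid format. LBD fusion and GAL4_UAS (5 copies, E1b minimal TATA) luciferase reporter plasmids, 50 ng/well each, transfected 16 h into COS-7 cells. Cells grown in phenol red-free DMEM with 10% charcoal/dextran-treated FBS. Compound exposure 20 h, then luciferase read on lysates. Mean of at least duplicate determinations.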

| SMILES | inhibition [%] |
| --- | --- |
| CC#C[C@]1(O)CC[C@H]2[C@@H]3CCC4=CC(=O)CCC4=C3[C@@H](c3ccc(N(C)C)cc3)C[C@@]21C | 96 |

These compounds were tested against T2, Progesterone receptor (Homo sapiens, UniProt P06401) (assay: Inhibition of progesterone receptor mediated progesterone-induced alkaline phosphatase activity in human T47D cells). Conditions: not given.
T2 sequence (P06401 whole entry): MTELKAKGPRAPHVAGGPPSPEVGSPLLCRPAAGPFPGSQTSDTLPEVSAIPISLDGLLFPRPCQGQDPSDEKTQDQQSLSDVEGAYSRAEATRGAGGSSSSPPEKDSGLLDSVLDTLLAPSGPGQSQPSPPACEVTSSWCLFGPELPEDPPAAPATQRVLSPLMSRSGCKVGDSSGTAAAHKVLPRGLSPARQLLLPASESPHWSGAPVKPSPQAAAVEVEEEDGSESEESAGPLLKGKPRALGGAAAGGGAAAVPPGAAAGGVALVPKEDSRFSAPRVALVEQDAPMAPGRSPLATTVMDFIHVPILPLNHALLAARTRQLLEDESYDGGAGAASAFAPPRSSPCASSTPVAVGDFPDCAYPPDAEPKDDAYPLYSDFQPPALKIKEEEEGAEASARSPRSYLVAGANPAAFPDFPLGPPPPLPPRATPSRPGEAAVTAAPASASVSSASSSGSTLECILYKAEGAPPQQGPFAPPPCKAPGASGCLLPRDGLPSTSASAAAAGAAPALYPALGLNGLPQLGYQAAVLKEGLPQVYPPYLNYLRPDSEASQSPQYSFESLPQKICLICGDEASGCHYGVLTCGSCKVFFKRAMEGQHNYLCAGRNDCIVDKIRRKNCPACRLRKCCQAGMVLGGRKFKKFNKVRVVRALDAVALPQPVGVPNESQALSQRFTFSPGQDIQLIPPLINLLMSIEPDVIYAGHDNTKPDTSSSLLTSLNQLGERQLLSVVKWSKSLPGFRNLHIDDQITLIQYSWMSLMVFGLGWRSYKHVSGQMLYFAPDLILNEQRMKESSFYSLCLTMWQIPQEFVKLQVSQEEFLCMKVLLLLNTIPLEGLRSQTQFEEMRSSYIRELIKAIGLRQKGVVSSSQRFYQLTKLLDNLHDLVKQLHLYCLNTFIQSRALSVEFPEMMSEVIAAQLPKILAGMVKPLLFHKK
Assay type: cell-based

| SMILES | IC50 [µM] |
| --- | --- |
| CC(C)C1(c2cccs2)OCC(=O)Nc2ccc(-c3cc(F)cc(C#N)c3)cc21 (stereo not given) | 0.138 |
| CC(C)C1(c2cccs2)OCC(=S)Nc2ccc(-c3cc(F)cc(C#N)c3)cc21 (stereo not given) | 0.0782 |
| O=C1COC(c2ccc(Cl)s2)(c2ccc(Cl)s2)c2cc(-c3ccc(F)c(Cl)c3)ccc2N1 | 1 |
| O=C1COC(c2ccco2)(c2ccco2)c2cc(-c3ccc(F)c(Cl)c3)ccc2N1 | 0.0225 |
| O=C1COC(c2ccccc2)(c2ccccc2)c2cc(-c3ccc(F)c(Cl)c3)ccc2N1 | 0.088 |
| CCC1(c2ccsc2)OCC(=O)Nc2ccc(-c3ccc(F)c(Cl)c3)cc21 (stereo not given) | 0.117 |
| CC1(C)OCC(=O)Nc2ccc(-c3cccc(F)c3)cc21 | 0.0149 |
| CCC1(c2ccsc2)OCC(=O)Nc2ccc(-c3cc(F)cc(C#N)c3)cc21 (stereo not given) | 0.0592 |
| CC1(C)OCC(=O)Nc2ccc(-c3ccc(F)c(F)c3)cc21 | 0.0293 |
| N#Cc1cc(F)cc(-c2ccc3c(c2)C(c2ccco2)(C(F)(F)C(F)(F)F)OCC(=O)N3)c1 (stereo not given) | 0.0341 |
| CC1(C)OCC(=O)Nc2ccc(-c3cccc(F)c3F)cc21 | 0.0157 |
| O=C1COC(c2ccco2)(C(F)(F)C(F)(F)F)c2cc(-c3ccc(F)c(Cl)c3)ccc2N1 (stereo not given) | 0.0824 |
| CCCC1(c2cccs2)OCC(=O)Nc2ccc(-c3ccc(F)c(Cl)c3)cc21 (stereo not given) | 0.349 |
| N#Cc1cc(F)cc(-c2ccc3c(c2)C(c2ccc(Cl)s2)(c2ccc(Cl)s2)OCC(=O)N3)c1 | 1 |
| CC1(C)OCC(=O)Nc2ccc(-c3ccc(F)c(Cl)c3)cc21 | 0.0301 |
| CC1(C)OCC(=O)Nc2ccc(-c3ccc(F)cc3)cc21 | 0.1 |

| SMILES | IC50 [µM] |
| --- | --- |
| CC1(C)OCC(=O)Nc2ccc(-c3ccccc3F)cc21 | 0.0621 |
| CCC1(c2cccs2)OCC(=O)Nc2ccc(-c3ccc(F)c(Cl)c3)cc21 (stereo not given) | 0.208 |
| CC1(C)OCC(=O)Nc2ccc(-c3cc(Cl)cc(Cl)c3)cc21 | 0.0291 |
| CC1=NCC(=O)Nc2ccc(-c3ccc(F)c(Cl)c3)cc21 | 0.677 |
| CC(C)C1(c2cccs2)OCC(=O)Nc2ccc(-c3ccc(F)c(Cl)c3)cc21 (stereo not given) | 0.366 |
| CN1CC(=O)Nc2ccc(-c3ccc(F)c(Cl)c3)cc2C1(C)C | 0.105 |
| CCC1(c2cccs2)OCC(=O)Nc2ccc(-c3cc(F)cc(C#N)c3)cc21 (stereo not given) | 0.1 |
| CC1(C)OCC(=O)Nc2ccc(-c3cc(Cl)cc(C#N)c3)cc21 | 0.0346 |
| O=C1COC(c2cccs2)(c2cccs2)c2cc(-c3ccc(F)c(Cl)c3)ccc2N1 | 0.0652 |
| N#Cc1cc(F)cc(-c2ccc3c(c2)C(c2cccs2)(c2cccs2)OCC(=O)N3)c1 | 0.0266 |
| CC1(C)OCC(=O)Nc2ccc(-c3cc(F)cc(Cl)c3)cc21 | 0.015 |
| CCC1(c2ccco2)OCC(=O)Nc2ccc(-c3ccc(F)c(Cl)c3)cc21 (stereo not given) | 0.0625 |
| CCC1(c2cccs2)OCC(=O)Nc2ccc(-c3csc(C#N)c3)cc21 (stereo not given) | 0.108 |
| CCC1(c2ccco2)OCC(=O)Nc2ccc(-c3coc(C#N)c3)cc21 (stereo not given) | 0.0299 |
| CC1(C)OCC(=O)Nc2ccc(-c3cc(F)cc(F)c3)cc21 | 0.03 |
| CC1(c2cccs2)OCC(=O)Nc2ccc(-c3ccc(F)c(Cl)c3)cc21 (stereo not given) | 0.0655 |

What follows are compounds tested against T2, Progesterone receptor (assay: Agonist activity at progesterone receptor assessed as alkaline phosphatase activity in human T47D cells). Conditions: not given.

| SMILES | EC50 [µM] |
| --- | --- |
| CC1(C)OC(=O)Nc2ccc(-c3cc(F)cc(C#N)c3)cc21 | 0.09 |

Same assay, conditions: read-out: EC50

| SMILES | EC50 [µM] |
| --- | --- |
| CC1(C)OCC(=S)Nc2ccc(-c3cc(F)cc(F)c3)cc21 | 0.0358 |

— ChEMBL document CHEMBL1157410, “7-aryl 1,5-dihydro-benzo[e][1,4]oxazepin-2-ones and analogs as non-steroidal progesterone receptor antagonists” (Bioorg Med Chem, 2008)
